Experiments:
[1] = tested on: MCF-7 breast cancer cell line; test: Anticancer screening, MTT assay; format: cell-based, human
Method in brief: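 MCF-7 cells were seeded at 10,000 cells/well and grown 24 h in DMEM with 10% FBS and 1% antibiotic at 37 °C, 5% CO2. They were then exposed for 24 h to a range of test compound concentrations prepared in incomplete medium. MTT was added at 250 µg/ml final for 2 h, the supernatant was removed, and formazan was dissolved in DMSO. Absorbance was read at 540 nm, in triplicate.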

[2] = tested on: C. albicans (ATCC SC5314); test: Antifungal activity, broth microdilution MIC; format: cell-based
DHFR = biological target: T1, DHFR (Homo sapiens, UniProt P00374); test: DHFR inhibition assay; format: biochemical; conditions: from IC50 values
T1 sequence (P00374 1-187): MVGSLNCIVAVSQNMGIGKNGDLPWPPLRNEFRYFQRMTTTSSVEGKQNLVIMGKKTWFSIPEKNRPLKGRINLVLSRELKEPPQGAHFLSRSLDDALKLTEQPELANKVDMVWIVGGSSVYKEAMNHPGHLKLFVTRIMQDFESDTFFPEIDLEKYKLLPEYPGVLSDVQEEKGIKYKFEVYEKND

| SMILES | Anticancer activity against MCF-7, in words [1] | Inhibitory activity against fungal strain C. albicans, in words [2] | DHFR inhibitory potency relative to methotrexate (DHFR) |
| --- | --- | --- | --- |
| CC1CCC(C(C)C)C(OC(=O)C=Cc2ccc(O)c(O)c2)C1 (stereo not drawn) [CE3, 2-isopropyl-5-methylcyclohexyl 3-(3,4-dihydroxyphenyl)acrylate] | moderate anticancer activity | moderate action | – |
| CC(C)NCC(COc1cccc2ccccc12)OC(=O)C=Cc1ccc(O)c(O)c1 (stereo not drawn) [CE11, 1-(isopropylamino)−3-(naphthalen-1-yloxy)propan-2-yl 3-(3,4-dihydroxyphenyl)acrylate] | – | – | approximately four times more effective than methotrexate |
| O=C(C=Cc1ccc(O)c(O)c1)OCCc1ccccc1 [CE12, Phenethyl 3-(3,4-dihydroxyphenyl)acrylate] | – | moderate action | – |
| Nc1ccccc1OC(=O)C=Cc1ccc(O)c(O)c1 [CE17, 2-aminophenyl 3-(3,4-dihydroxyphenyl)acrylate] | moderate anticancer activity | moderate action | – |

From article PMC11658390 (BMC Chemistry, 2024)
